Reference: ChEMBL document CHEMBL5058577, “EUbOPEN Chemogenomics Library 2 (Multiplex)” (2022)

Test system: U2OS
Test: Multiplex assay against U2OS
Assay type: toxicity, cell-based
Conditions: human
Procedure, shortened: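 On a CQ1 microscope at 37°C and 5% CO2, live cells were imaged after compound addition. They had been stained at seeding with Hoechst33342, BioTracker Green Microtubule Cytoskeleton Dye, MitoTracker Red and Annexin V Alexa Fluor 680. CellPathfinder machine-learning gating assigned cells to Hoechst high-intensity objects or normal cells, normal cells to healthy, pyknosed or fragmented nuclei, and pyknosed cells to mitotic or apoptotic. Tubulin, mitochondrial-mass and membrane-permeability phenotypes are per cents of healthy-nucleus cells.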

[1] = 12 h, 1 µM, compound concentration 1 uM, replicate 1
[2] = 12 h, 1 µM, compound concentration 1 uM, replicate 2
[3] = 12 h, 10 µM, compound concentration 10 uM, replicate 1
[4] = 12 h, 10 µM, compound concentration 10 uM, replicate 2
[5] = 24 h, 1 µM, compound concentration 1 uM, replicate 1
[6] = 24 h, 1 µM, compound concentration 1 uM, replicate 2
[7] = 24 h, 10 µM, compound concentration 10 uM, replicate 1
[8] = 24 h, 10 µM, compound concentration 10 uM, replicate 2
[9] = 48 h, 1 µM, compound concentration 1 uM, replicate 1
[10] = 48 h, 1 µM, compound concentration 1 uM, replicate 2
[11] = 48 h, 10 µM, compound concentration 10 uM, replicate 1
[12] = 48 h, 10 µM, compound concentration 10 uM, replicate 2

Structure (SMILES): CN1CCN(c2cc(-c3ccccc3)nc(N)n2)CC1
- Population Apoptotic (%) [1]: 80%
- Population Fragmented Nuclei (%) [1]: 32%
- Population Healthy Nuclei (%) [1]: 61%
- Population Hoechst High Intensity Objects (%) [1]: 2%
- Population Membrane Permeable-Phenotype (%) [1]: 5%
- Population Mitochondria Different-Phenotype (%) [1]: 2%
- Population Mitotic Cells (%) [1]: 20%
- Population Normal (%) [1]: 97%
- Population Pyknosed Nuclei (%) [1]: 6%
- Population Tubulin-Different-Phenotype (%) [1]: 2%
- Total Cell Count [1]: 235
- Population Apoptotic (%) [2]: 62%
- Population Fragmented Nuclei (%) [2]: 17%
- Population Healthy Nuclei (%) [2]: 76%
- Population Hoechst High Intensity Objects (%) [2]: 1%
- Population Membrane Permeable-Phenotype (%) [2]: 7%
- Population Mitochondria Different-Phenotype (%) [2]: 5%
- Population Mitotic Cells (%) [2]: 37%
- Population Normal (%) [2]: 98%
- Population Pyknosed Nuclei (%) [2]: 5%
- Population Tubulin-Different-Phenotype (%) [2]: 11%
- Total Cell Count [2]: 141
- Population Apoptotic (%) [3]: 86%
- Population Fragmented Nuclei (%) [3]: 30%
- Population Healthy Nuclei (%) [3]: 63%
- Population Hoechst High Intensity Objects (%) [3]: 0%
- Population Membrane Permeable-Phenotype (%) [3]: 5%
- Population Mitochondria Different-Phenotype (%) [3]: 3%
- Population Mitotic Cells (%) [3]: 13%
- Population Normal (%) [3]: 99%
- Population Pyknosed Nuclei (%) [3]: 6%
- Population Tubulin-Different-Phenotype (%) [3]: 3%
- Total Cell Count [3]: 252
- Population Apoptotic (%) [4]: 73%
- Population Fragmented Nuclei (%) [4]: 8%
- Population Healthy Nuclei (%) [4]: 80%
- Population Hoechst High Intensity Objects (%) [4]: 1%
- Population Membrane Permeable-Phenotype (%) [4]: 10%
- Population Mitotic Cells (%) [4]: 26%
- Population Normal (%) [4]: 98%
- Population Pyknosed Nuclei (%) [4]: 10%
- Population Tubulin-Different-Phenotype (%) [4]: 7%
- Total Cell Count [4]: 139
- Population Apoptotic (%) [5]: 86%
- Population Fragmented Nuclei (%) [5]: 25%
- Population Healthy Nuclei (%) [5]: 65%
- Population Hoechst High Intensity Objects (%) [5]: 1%
- Population Membrane Permeable-Phenotype (%) [5]: 7%
- Population Mitochondria Different-Phenotype (%) [5]: 1%
- Population Mitotic Cells (%) [5]: 13%
- Population Normal (%) [5]: 98%
- Population Pyknosed Nuclei (%) [5]: 8%
- Population Tubulin-Different-Phenotype (%) [5]: 4%
- Total Cell Count [5]: 278
- Population Apoptotic (%) [6]: 80%
- Population Fragmented Nuclei (%) [6]: 21%
- Population Healthy Nuclei (%) [6]: 73%
- Population Membrane Permeable-Phenotype (%) [6]: 6%
- Population Mitotic Cells (%) [6]: 20%
- Population Pyknosed Nuclei (%) [6]: 5%
- Population Tubulin-Different-Phenotype (%) [6]: 9%
- Total Cell Count [6]: 177
- Population Apoptotic (%) [7]: 100%
- Population Fragmented Nuclei (%) [7]: 23%
- Population Healthy Nuclei (%) [7]: 69%
- Population Hoechst High Intensity Objects (%) [7]: 1%
- Population Membrane Permeable-Phenotype (%) [7]: 9%
- Population Mitochondria Different-Phenotype (%) [7]: 3%
- Population Mitotic Cells (%) [7]: 0%
- Population Normal (%) [7]: 98%
- Population Pyknosed Nuclei (%) [7]: 6%
- Population Tubulin-Different-Phenotype (%) [7]: 7%
- Total Cell Count [7]: 287
- Population Apoptotic (%) [8]: 81%
- Population Fragmented Nuclei (%) [8]: 12%
- Population Healthy Nuclei (%) [8]: 80%
- Population Hoechst High Intensity Objects (%) [8]: 2%
- Population Membrane Permeable-Phenotype (%) [8]: 4%
- Population Mitochondria Different-Phenotype (%) [8]: 4%
- Population Mitotic Cells (%) [8]: 18%
- Population Normal (%) [8]: 97%
- Population Tubulin-Different-Phenotype (%) [8]: 2%
- Total Cell Count [8]: 166
- Population Apoptotic (%) [9]: 83%
- Population Fragmented Nuclei (%) [9]: 21%
- Population Healthy Nuclei (%) [9]: 69%
- Population Hoechst High Intensity Objects (%) [9]: 2%
- Population Membrane Permeable-Phenotype (%) [9]: 5%
- Population Mitochondria Different-Phenotype (%) [9]: 1%
- Population Mitotic Cells (%) [9]: 16%
- Population Normal (%) [9]: 97%
- Population Pyknosed Nuclei (%) [9]: 9%
- Population Tubulin-Different-Phenotype (%) [9]: 2%
- Total Cell Count [9]: 409
- Population Apoptotic (%) [10]: 69%
- Population Fragmented Nuclei (%) [10]: 19%
- Population Healthy Nuclei (%) [10]: 75%
- Population Hoechst High Intensity Objects (%) [10]: 3%
- Population Mitochondria Different-Phenotype (%) [10]: 2%
- Population Mitotic Cells (%) [10]: 30%
- Population Normal (%) [10]: 96%
- Population Pyknosed Nuclei (%) [10]: 5%
- Population Tubulin-Different-Phenotype (%) [10]: 7%
- Total Cell Count [10]: 267
- Population Apoptotic (%) [11]: 100%
- Population Fragmented Nuclei (%) [11]: 19%
- Population Healthy Nuclei (%) [11]: 71%
- Population Hoechst High Intensity Objects (%) [11]: 1%
- Population Membrane Permeable-Phenotype (%) [11]: 5%
- Population Mitochondria Different-Phenotype (%) [11]: 3%
- Population Mitotic Cells (%) [11]: 0%
- Population Normal (%) [11]: 98%
- Population Pyknosed Nuclei (%) [11]: 8%
- Population Tubulin-Different-Phenotype (%) [11]: 6%
- Total Cell Count [11]: 420
- Population Apoptotic (%) [12]: 88%
- Population Fragmented Nuclei (%) [12]: 11%
- Population Healthy Nuclei (%) [12]: 78%
- Population Membrane Permeable-Phenotype (%) [12]: 2%
- Population Mitotic Cells (%) [12]: 12%
- Population Pyknosed Nuclei (%) [12]: 10%
- Population Tubulin-Different-Phenotype (%) [12]: 1%
- Total Cell Count [12]: 254
